Reference: ChEMBL document CHEMBL1158809, “Pseudotrienic acids A and B, two bioactive metabolites from Pseudomonas sp. MF381-IODS” (2005)
The source made the active and inactive calls. No cut-off for these calls is given here.

Columns and labels:
Microsporum canis = assay: Antimicrobial activity against Microsporum canis up to 100 ug/mL; assay type: functional, organism-based
Procedure, shortened: (§1)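 Minimum inhibitory concentration was measured in a microtiter plate growth bioassay against a panel of human and agricultural fungal pathogens and Gram-positive and Gram-negative bacteria.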

Pseudomonas savastanoi = assay: Antimicrobial activity against Pseudomonas savastanoi up to 100 ug/mL; assay type: functional, organism-based; procedure, shortened: as §1
Fusarium culmorum = assay: Antimicrobial activity against Fusarium culmorum up to 100 ug/mL; assay type: functional, organism-based; procedure, shortened: as §1
Aspergillus fumigatus = assay: Antimicrobial activity against Aspergillus fumigatus up to 100 ug/mL; assay type: functional, organism-based; procedure, shortened: as §1
Heterobasidion annosum = assay: Antimicrobial activity against Heterobasidion annosum up to 100 ug/mL; assay type: functional, organism-based; procedure, shortened: as §1
Staphylococcus aureus = assay: Antimicrobial activity against Staphylococcus aureus; assay type: functional
Fusarium oxysporum = assay: Antimicrobial activity against Fusarium oxysporum up to 100 ug/mL; assay type: functional, organism-based; procedure, shortened: as §1
Drechslera = assay: Antimicrobial activity against Drechslera sorokiniana up to 100 ug/mL; assay type: functional, organism-based; procedure, shortened: as §1
Candida albicans = assay: Antimicrobial activity against Candida albicans up to 100 ug/mL; assay type: functional, organism-based; procedure, shortened: as §1
Pseudomonas syringae = assay: Antimicrobial activity against Pseudomonas syringae pv. syringae; assay type: functional

In the case of `CCCCCCCCCC(O)/C=C/C(C)=C/CC(=O)NC[C@H](O)[C@H](C)C(=O)NCC/C=C/C=C/C=C/C(=O)O` (mixture of isomers) [PSEUDOTRIENIC ACID A], the Activity (Microsporum canis) is reported as “inactive”, the Activity (Pseudomonas savastanoi) is reported as “inactive” and the Activity (Fusarium culmorum) is reported as “inactive”. For the same compound, the Activity (Aspergillus fumigatus) was “inactive”, the Activity (Heterobasidion annosum) was “inactive” and the MIC (Staphylococcus aureus) was 70 µg/mL. For the same compound, the Activity (Fusarium oxysporum) was “inactive”, the Activity (Drechslera) was “inactive” and the Activity (Candida albicans) was “inactive”. It also gave an MIC (Pseudomonas syringae) of 70 µg/mL.

With `CCCCCCCC(O)/C=C/C(C)=C/CC(=O)NC[C@H](O)[C@H](C)C(=O)NCC/C=C/C=C/C=C/C(=O)O` (mixture of isomers) [PSEUDOTRIENIC ACID B] the Activity (Microsporum canis) was “inactive”, the Activity (Pseudomonas savastanoi) was “inactive” and the Activity (Fusarium culmorum) was “inactive”. For the same compound, the Activity (Aspergillus fumigatus) was “inactive”, the Activity (Heterobasidion annosum) was “inactive” and the MIC (Staphylococcus aureus) was 70 µg/mL. For the same compound, the Activity (Fusarium oxysporum) was “inactive”, the Activity (Drechslera) was “inactive” and the Activity (Candida albicans) was “inactive”. It also gave an MIC (Pseudomonas syringae) of 70 µg/mL.
